# Measurements from different studies.
# Lines come from different studies, so protocols differ.
SMILES,target or system,test,system,setting,endpoint,value
CCCCn1cnc2ccc(-c3ccc4sc(NC(=O)Nc5ccc(F)cc5)nc4c3)cc2c1=O,NCI-H1975,"cell growth or viability, MTT",,72 h,IC50,0.69 µM
CCCCn1cnc2ccc(-c3ccc(NC(=O)CCC)nc3)cc2c1=O,NCI-H1975,"cell growth or viability, CCK-8",,72 h,IC50,1.27 µM
NCC(=O)Nc1ccccc1/N=c1\cc(-c2ccc3c(c2)OCO3)oc2c(N)cccc12,NCI-H1975,"cell growth or viability, CCK-8",,1 µM,inhibition,4.64%
CCOc1ccc(Nc2c3c(nc4ccccc24)CCC3)cc1,Leishmania amazonensis,"parasite growth, MTT",,promastigote,IC50,1.43 µM
CCCCn1cnc2ccc(-c3ccc(NC(=O)C4CCCCC4)nc3)cc2c1=O,NCI-H1975,"cell growth or viability, CCK-8",,72 h,IC50,1.6 µM
CC(C)NC(=O)Nc1nc2cc(-c3ccc4ncn(Cc5ccccc5)c(=O)c4c3)ccc2s1,NCI-H1975,"cell growth or viability, MTT",,72 h,IC50,5.54 µM
Nc1nc2c(ncn2COCCO)c(=O)[nH]1,Human alphaherpesvirus 2,"viral replication, inhibitor, qPCR",Vero,,IC50,0.22 µM
CCCC(C)C(=O)Nc1ccc(-c2ccc3ncn(CCC)c(=O)c3c2)cn1 (stereo not shown),NCI-H1975,"cell growth or viability, CCK-8",,72 h,IC50,2.76 µM
COc1cccc(NC(=O)Nc2nc3cc(-c4ccc5ncn(CCC6CCCCC6)c(=O)c5c4)ccc3s2)c1,NCI-H1975,"cell growth or viability, MTT",,72 h,IC50,> 20 µM
CCCCC(=O)Nc1ccc(-c2ccc3ncn(CCC(C)C)c(=O)c3c2)cn1,NCI-H1975,"cell growth or viability, CCK-8",,72 h,IC50,0.54 µM
NCCCCC(=O)Nc1ccccc1/N=c1\cc(-c2ccc3c(c2)OCO3)oc2ccccc12,NCI-H1975,"cell growth or viability, CCK-8",,1 µM,inhibition,-2.12%
CCNC(=O)Nc1nc2cc(-c3ccc4ncn(Cc5ccccc5)c(=O)c4c3)ccc2s1,NCI-H1975,"cell growth or viability, MTT",,72 h,IC50,9.89 µM
NCCC(=O)Nc1ccc(/N=c2\cc(-c3ccc4c(c3)OCO4)oc3ccccc23)cc1,NCI-H1975,"cell growth or viability, CCK-8",,1 µM,inhibition,0.71%
CCCn1cnc2ccc(-c3ccc(NC(=O)CC(C)CC)nc3)cc2c1=O (stereo not shown),NCI-H1975,"cell growth or viability, CCK-8",,72 h,IC50,1.35 µM
C[C@H](N)C(=O)Nc1ccccc1/N=c1\cc(-c2ccc3c(c2)OCCO3)oc2c([N+](=O)[O-])cccc12,NCI-H1975,"cell growth or viability, CCK-8",,1 µM,inhibition,1.15%
c1ccc(Oc2ccc(Nc3c4c(nc5ccccc35)CCC4)cc2)cc1,Leishmania amazonensis,"parasite growth, MTT",,promastigote,IC50,1.09 µM
